# Article PMC3582904 (International Journal of Oncology, 2012)
# Read-outs that look alike come from different tables or passages of the source. Marks after values point to notes of the source that are not given here.
# Legend:
# [1] = tested on: EHMES-10 cells; assay: DNA fragmentation assay; assay type: cell-based, human; details: EHMES-10, single agent, 24 h, dose-dependent
# How it was run: (§1)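 Apoptosis was scored after 24 h exposure to either MEK or PI3K inhibitor or their combination, in RPMI-1640/10% FBS with DMSO final 1.0%. Cytoplasmic histone-associated DNA fragments were quantified with the Cell Death Detection ELISA kit. Means ± SD, ANOVA with Dunnett's test.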
# [2] = Side effects in EHMES-10 cell-bearing SCID mice; assay type: in vivo; details: day 30, median (range)
# [3] = tested on: EHMES-10 cells; assay: Orthotopic implantation model, EHMES-10 cells in SCID mice; assay type: in vivo; details: for Pleural effusion Incidence / Thoracic tumor Incidence: day 30; for Pleural effusion Volume / Thoracic tumor Weight: day 30, median (range); for survival time compared to control group: P<0.01
# How it was run: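 Male SCID mice aged 6–8 weeks received 3×10^6 EHMES-10 cells in PBS into the thoracic cavity. On day 7 they were randomized, […], to vehicle (40% DMSO in PBS), MEK inhibitor (20, 30, 40 mg/kg), PI3K inhibitor (12.5, 25, 50 mg/kg) or 30 + 25 mg/kg combined, given i.p. twice weekly. Mice were killed on day 30; tumor weighed, effusion volume measured. Medians (ranges), Mann-Whitney; survival by Kaplan-Meier/log-rank.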
# [4] = tested on: EHMES-10 cells; assay type: in vivo, SCID mice; details: thoracic tumors, day 30; for expression of p27kip1 and 89 kDa cleaved PARP (western blot of tumors): 30 mg/kg U0126, 25 mg/kg LY294002 or combination
# How it was run: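 Thoracic tumors were excised on day 30 from SCID mice given i.p. test compounds twice weekly in 40% DMSO/PBS. Paraffin sections were immunostained for phospho-ERK1/2, phospho-Akt and p27kip1 (Envision method, Fuchsin+ chromogen). Tumor homogenates were lysed in Tris/NaCl/Triton/NaF/Na3VO4 buffer, cleared at 15,000 × g, separated on 7.5–15% gels and immunoblotted.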
# [5] = tested on: EHMES-10 cells; assay: Cell cycle analysis; assay type: cell-based, human; details: 24 h; for percentage of cells in sub-G1 phase compared to control: EHMES-10, 80 μM each agent; for G1-phase population compared to control: EHMES-10, 80 μM, P<0.05
# How it was run: (§2)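 Cells grown in RPMI-1640 with 10% FBS at 37°C and 5% CO2 were exposed to 80 μM MEK inhibitor, 80 μM PI3K inhibitor or both for 24 h (DMSO final 1.0%). They were then trypsinized, and nuclei were stained with propidium iodide (CycleTest Plus kit). Phase profiles came from FACScan flow cytometry. Three independent runs; means ± SD, ANOVA with Dunnett's test.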
# [6] = tested on: EHMES-10 cells; assay: Western blot analysis of cultured EHMES-10 cells; assay type: cell-based, human; details: EHMES-10, 80 μM, 24 h
# How it was run: (§3)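 Cultured cells received 80 μM MEK inhibitor and/or 80 μM PI3K inhibitor for 24 h. Lysates were cleared at 15,000 × g, 15 min, 4°C, resolved on 7.5–15% gels, transferred to nitrocellulose and immunoblotted; three independent experiments.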
# [7] = tested on: MSTO211H cells; assay: Western blot analysis of cultured MSTO211H cells; assay type: cell-based, human; details: 80 μM, 24 h
# How it was run: as §3
# [8] = tested on: MSTO211H cells; assay: Cell cycle analysis; assay type: cell-based, human; details: 24 h; for percentage of cells in sub-G1 phase compared to control: 80 μM each agent; for G1-phase population compared to control: 80 μM, P<0.05
# How it was run: as §2
# [9] = cited from earlier work
# [10] = tested on: MSTO211H cells; assay: DNA fragmentation assay; assay type: cell-based, human; details: single agent, 24 h, dose-dependent
# How it was run: as §1
# [11] = tested on: MSTO211H cells; assay: WST-1 cell proliferation assay, MSTO211H; assay type: cell-based, human; details: 72 h, read-out: IC50 against MSTO211H cells
# How it was run: (§4)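 Cells at 1×10^4 per well in RPMI-1640/10% FBS were exposed for 72 h to test compound at 20 to 200 μM, with DMSO final 1.0%. Vehicle controls received matching DMSO. WST-1 reagent was then added, and absorbance was read at 450 nm against a 690 nm reference. IC50 was taken from the dose-response; means ± SD.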
# [12] = tested on: EHMES-10 cells; assay: WST-1 cell proliferation assay, EHMES-10; assay type: cell-based, human; details: 72 h, read-out: IC50 against EHMES-10 cells
# How it was run: as §4
# [13] = patients with advanced non-small cell lung, breast, colon, and pancreatic cancers; diarrhea, nausea, asthenia, rash, anorexia; cited from earlier work
# [14] = 25 mg/kg LY294002, alone or with 30 mg/kg U0126
# [15] = 30 mg/kg U0126, alone or with 25 mg/kg LY294002
structure (smiles),measurement,setting,value
O=c1cc(N2CCOCC2)oc2c(-c3ccccc3)cccc12 [LY294002],apoptosis by DNA fragmentation analysis,[1],induced apoptosis
same,ALT,[2]; 25 mg/kg i.p. twice/week,19 (15–72) IU/l
same,AST,[2]; 25 mg/kg i.p. twice/week,46 (37–117) IU/l
same,BUN,[2]; 25 mg/kg i.p. twice/week,20.2 (17.9–23.0) mg/dl
same,Cre,[2]; 25 mg/kg i.p. twice/week,0.11 (0.06–0.20) mg/dl
same,TP (serum total protein),[2]; 25 mg/kg i.p. twice/week,4.3 (3.9–5.6) g/dl
same,Weight (body weight),[2]; 25 mg/kg i.p. twice/week,25.4 (24.4–26.3) g
same,ALT,[2]; 50 mg/kg i.p. twice/week,25 (16–42) IU/l
same,AST,[2]; 50 mg/kg i.p. twice/week,51 (46–92) IU/l
same,BUN,[2]; 50 mg/kg i.p. twice/week,21.0 (16.4–23.2) mg/dl
same,Cre,[2]; 50 mg/kg i.p. twice/week,0.09 (0.07–0.12)^a mg/dl
same,TP (serum total protein),[2]; 50 mg/kg i.p. twice/week,4.4 (3.9–5.6) g/dl
same,Weight (body weight),[2]; 50 mg/kg i.p. twice/week,24.4 (22.7–26.3) g
same,Pleural effusion Incidence,[3]; 25 mg/kg i.p. twice/week,1/5
same,Thoracic tumor Incidence,[3]; 25 mg/kg i.p. twice/week,3/5
same,Pleural effusion Volume,[3]; 25 mg/kg i.p. twice/week,0 (0–10)^a μl
same,Thoracic tumor Weight,[3]; 25 mg/kg i.p. twice/week,69.1 (0–481.6)^a mg
same,survival time compared to control group,[3]; 50 mg/kg i.p. twice a week,significantly prolonged
same,Pleural effusion Incidence,[3]; 50 mg/kg i.p. twice/week,0/5
same,Thoracic tumor Incidence,[3]; 50 mg/kg i.p. twice/week,2/5
same,Pleural effusion Volume,[3]; 50 mg/kg i.p. twice/week,0 (−)^a μl
same,Thoracic tumor Weight,[3]; 50 mg/kg i.p. twice/week,0 (0–41)^a mg
same,Akt phosphorylation (western blot of tumors),[4]; [14],inhibited
same,phospho-Akt-positive tumor cells (immunohistochemistry),[4]; [14],reduced
same,expression of p27kip1 and 89 kDa cleaved PARP (western blot of tumors),[4],increased
same,percentage of cells in sub-G1 phase compared to control,[5],significantly increased
same,G1-phase population compared to control,[5],significantly increased
same,HIF1α and VEGF expression,[6],inhibited
same,cyclin D1 expression,[6],decrease
same,level of 89 kDa cleaved PARP,[6],increased
same,levels of phospho-Bad and procaspase 3,[6],decreased
same,"phosphorylation of Akt, p70S6K, S6 and GSK3β",[6],suppressed
same,level of 89 kDa cleaved PARP,[7],increased
same,levels of phospho-Bad and procaspase 3,[7],decreased
same,percentage of cells in sub-G1 phase compared to control,[8],significantly increased
same,G1-phase population compared to control,[8],significantly increased
same,side effects,[9]; administration reduced to three days per week,side effects were not shown
same,side effects,"[9]; daily intraperitoneal 100 mg/kg, mice with ovarian cancer",body weight loss and dry skin
same,apoptosis by DNA fragmentation analysis,[10],induced apoptosis
same,IC50,"[11]; Homo sapiens, MSTO-211H",29.9 µM
same,IC50,[12]; Homo sapiens,20.7 µM
N#CC(=C(/N)Sc1ccccc1N)/C(C#N)=C(/N)Sc1ccccc1N [U0126],apoptosis by DNA fragmentation analysis,[1],induced apoptosis
same,ALT,[2]; 30 mg/kg i.p. twice/week,30 (20–60) IU/l
same,AST,[2]; 30 mg/kg i.p. twice/week,48 (44–64) IU/l
same,BUN,[2]; 30 mg/kg i.p. twice/week,22.2 (15.4–24.0) mg/dl
same,Cre,[2]; 30 mg/kg i.p. twice/week,0.10 (0.08–0.15) mg/dl
same,TP (serum total protein),[2]; 30 mg/kg i.p. twice/week,4.3 (4.0–5.0) g/dl
same,Weight (body weight),[2]; 30 mg/kg i.p. twice/week,24.1 (23.5–27.2) g
same,ALT,[2]; 40 mg/kg i.p. twice/week,45 (31–80) IU/l
same,AST,[2]; 40 mg/kg i.p. twice/week,75 (53–111) IU/l
same,BUN,[2]; 40 mg/kg i.p. twice/week,19.1 (15.3–22.1) mg/dl
same,Cre,[2]; 40 mg/kg i.p. twice/week,0.07 (0.05–0.12)^a mg/dl
same,TP (serum total protein),[2]; 40 mg/kg i.p. twice/week,5.0 (4.4–6.6) g/dl
same,Weight (body weight),[2]; 40 mg/kg i.p. twice/week,24.9 (23.3–25.9) g
same,survival time compared to control group,[3]; 30 mg/kg i.p. twice a week,significantly prolonged
same,Pleural effusion Incidence,[3]; 30 mg/kg i.p. twice/week,1/5
same,Thoracic tumor Incidence,[3]; 30 mg/kg i.p. twice/week,4/5
same,Pleural effusion Volume,[3]; 30 mg/kg i.p. twice/week,0 (0–100)^a μl
same,Thoracic tumor Weight,[3]; 30 mg/kg i.p. twice/week,31.3 (0–59.2)^a mg
same,survival time compared to control group,[3]; 40 mg/kg i.p. twice a week,significantly prolonged
same,Pleural effusion Incidence,[3]; 40 mg/kg i.p. twice/week,0/5
same,Thoracic tumor Incidence,[3]; 40 mg/kg i.p. twice/week,3/5
same,Pleural effusion Volume,[3]; 40 mg/kg i.p. twice/week,0 (−)^a μl
same,Thoracic tumor Weight,[3]; 40 mg/kg i.p. twice/week,14.6 (0–191.3)^a mg
same,expression of p27kip1 and 89 kDa cleaved PARP (western blot of tumors),[4],increased
same,ERK1/2 phosphorylation (western blot of tumors),[4]; [15],inhibited
same,phospho-ERK1/2-positive tumor cells (immunohistochemistry),[4]; [15],reduced
same,percentage of cells in sub-G1 phase compared to control,[5],significantly increased
same,G1-phase population compared to control,[5],significantly increased
same,HIF1α and VEGF expression,[6],decreased
same,cyclin D1 expression,[6],decrease
same,level of 89 kDa cleaved PARP,[6],increased
same,levels of phospho-Bad and procaspase 3,[6],decreased
same,phosphorylation of ERK1/2 and p90RSK,[6],blocked
same,cyclin D1 expression,[7],decrease
same,level of 89 kDa cleaved PARP,[7],increased
same,levels of phospho-Bad and procaspase 3,[7],decreased
same,percentage of cells in sub-G1 phase compared to control,[8],significantly increased
same,G1-phase population compared to control,[8],significantly increased
same,apoptosis by DNA fragmentation analysis,[10],induced apoptosis
same,IC50,[11]; WST-1 assay,39 µM
same,IC50,[12]; WST-1 assay,66.8 µM
O=C(NOCC1CC1)c1ccc(F)c(F)c1Nc1ccc(I)cc1Cl [CI-1040],toxicities in patients,[13],mild or moderate toxicities
